As usually defined, the MIC is the lowest concentration found to suppress growth. Low readings indicate greater potency, high ones weaker potency. Broadly, the AUC is the area under the concentration-time curve, a measure of exposure. Higher therefore signals more exposure. One may read the ED50 as the dose at which the effect has come halfway, by size or by number of responders.

In brackets after ≈: the same amount, converted by molar mass.

Data set [1] relates to Bacillus cereus. The data set is described as follows: Minimum inhibitory concentration (MIC) preventing growth of Bacillus cereus. The format is functional.
Data set [2] concerns Bacillus subtilis. The data set is described as follows: Minimum inhibitory concentration (MIC) preventing growth of Bacillus subtilis. The format is functional.
The test system of data set [3] is Escherichia coli. The data set is described as follows: Minimum inhibitory concentration (MIC)preventing growth of Escherichia coli. In kind it is functional.
Data set [4] concerns Klebsiella pneumoniae. In words: Minimum inhibitory concentration (MIC)preventing growth of Klebsiella pneumoniae. The format is functional.
For data set [5], the system named is Morganella morganii. In words: Minimum inhibitory concentration (MIC) preventing growth of Morganella morganii. In kind it is functional.
For data set [6], the system named is Proteus vulgaris. In words: Minimum inhibitory concentration (MIC) preventing growth of Proteus vulgaris. In kind it is functional.
Data set [7] relates to Staphylococcus epidermidis. The data set is described as follows: pIn vitro minimum inhibitory concentration (MIC) that prevented growth of Staphylococcus epidermidis ATCC 155-1 (Se) after incubation at 37 degree C for 18 h. In kind it is functional.
The test system of data set [8] is Staphylococcus aureus. The data set is described as follows: Minimum inhibitory concentration (MIC) preventing growth of […]. The format is functional.
Data set [9] relates to Enterococcus faecalis. The data set is described as follows: Minimum inhibitory concentration (MIC) preventing growth of Streptococcus faecalis ATCC 10541. In kind it is functional.
The subject of data set [10] is Enterobacter cloacae. In words: Minimum inhibitory concentration (MIC)preventing growth of Enterobacter cloacae. The format is functional.
Data set [11] deals with Pseudomonas aeruginosa. In words: Minimum inhibitory concentration (MIC)preventing growth of Pseudomonas aeruginosa. In kind it is functional.
The test system of data set [12] is Mus musculus. In words: Blood level after oral administration in mice (50 mg/kg) was determined by bioassay procedure and represent total activity present in the serum. The format is ADME, organism-based. As to conditions: in vivo. The essentials:
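Single oral dose of 50 mg/kg to mice. Blood taken from groups of six mice at 0.5, 1, 2 and 4 h after dosing. Serum levels measured by disk agar diffusion bioassay with Bacillus subtilis ATCC 6633 on Seed Agar, plates incubated 18 h at 37 °C, giving total activity in serum. AUC 0-4 h expressed as μg/mL […].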

Data set [13] deals with Escherichia coli. In words: Efficacy on systemic infections after oral administration in mice was determined against Escherichia coli HM-42. In kind it is functional. The essentials: (§1)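 Mouse protection test using 4 groups of 10 mice. Mice were infected intraperitoneally with a bacterial suspension slightly above LD100. A single oral dose was given immediately after infection, with four doses, one per group, chosen from in vitro activity. Survival was scored after one week, and ED50 (total mg/kg protecting 50% of mice) was interpolated from group survival rates.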

For data set [14], the system named is Pseudomonas aeruginosa. In words: Efficacy on systemic infections after oral administration in mice was determined against Pseudomonas aeruginosa HS-116. The format is functional. The essentials: as §1
The test system of data set [15] is Staphylococcus epidermidis. In words: Minimum inhibitory concentration (MIC) preventing growth of Staphylococcus epidermidis. The format is functional.
In data set [16] the test system is Staphylococcus aureus. In words: Efficacy on systemic infections after oral administration in mice was determined against […] HS-93. In kind it is functional. The procedure, abridged:
as §1

Take `CC1COc2c(N3CC(C)(N)C3)c(F)cc3c(=O)c(C(=O)O)cn1c23` (stereo unspecified): the MIC worked out at 0.5 µg/mL (≈ 1.44 µM) in data set [1]; 0.12 µg/mL (≈ 0.345 µM) in data set [2]; 0.12 µg/mL (≈ 0.345 µM) in data set [3]; 0.015 µg/mL (≈ 0.0432 µM) in [4]; 0.25 µg/mL (≈ 0.72 µM) in data set [5]; 1 µg/mL (≈ 2.88 µM) in [6]. In addition, the MIC in data set [7] was determined as 0.25 µg/mL (≈ 0.72 µM); in [8] it was 0.5 µg/mL (≈ 1.44 µM); in [9], 0.5 µg/mL (≈ 1.44 µM); in data set [10] it was 0.12 µg/mL (≈ 0.345 µM); in [11], 2 µg/mL (≈ 5.76 µM).
In turn, `CC1(N)CN(c2nc3c(cc2F)c(=O)c(C(=O)O)cn3C2CC2)C1` yielded an area under the curve (AUC) in data set [12] of 31700 ng·h/mL. In addition, the minimum inhibitory concentration (MIC) in [1] stood at 0.12 µg/mL (≈ 0.361 µM); in data set [2] it was 0.03 µg/mL (≈ 0.0903 µM); in [3], 0.03 µg/mL (≈ 0.0903 µM); in data set [4], 0.03 µg/mL (≈ 0.0903 µM); in data set [5], 0.06 µg/mL (≈ 0.181 µM); in data set [6], 0.12 µg/mL (≈ 0.361 µM). Also, the MIC in data set [15] was 0.12 µg/mL (≈ 0.361 µM); in data set [8] it was 0.25 µg/mL (≈ 0.752 µM); in data set [9], 0.25 µg/mL (≈ 0.752 µM); in data set [10] it was 0.03 µg/mL (≈ 0.0903 µM); in [11], 0.5 µg/mL (≈ 1.5 µM). Besides, the 50% effective dose (ED50) in [13] was 2.8 mg/kg; in [14], 52 mg/kg; in [16], 10.7 mg/kg.
In data set [12], `CC1(N)CN(c2c(F)cc3c(=O)c(C(=O)O)cn(-c4ccc(F)cc4F)c3c2Cl)C1` came in with an AUC of 23300 ng·h/mL. Further, the minimal inhibitory concentration (MIC) in data set [1] came out at 0.06 µg/mL (≈ 0.137 µM); in [2], 0.03 µg/mL (≈ 0.0685 µM); in data set [3] it was 0.03 µg/mL (≈ 0.0685 µM); in data set [4] it was 0.03 µg/mL (≈ 0.0685 µM); in data set [5], 0.25 µg/mL (≈ 0.571 µM); in data set [6], 0.12 µg/mL (≈ 0.274 µM). Besides, the MIC stood at 0.06 µg/mL (≈ 0.137 µM) in data set [15]; 0.06 µg/mL (≈ 0.137 µM) in [8]; 0.25 µg/mL (≈ 0.571 µM) in data set [9]; 0.12 µg/mL (≈ 0.274 µM) in [10]; 0.5 µg/mL (≈ 1.14 µM) in data set [11]. For the same compound, the ED50 worked out at 1.5 mg/kg in data set [13], 43 mg/kg in data set [14] and 1.2 mg/kg in data set [16].

For the origin of these results see ChEMBL document CHEMBL1126625, “7-Azetidinylquinolones as antibacterial agents. Synthesis and structure-activity relationships” (J Med Chem, 1993).
